Screening results deposited in PubChem BioAssay by several laboratories.
A1 inh – inhibitors of the anti-apoptotic protein A1, read as caspase activation; MEF A1-2A-BIM cells, Caspase-Glo 3/7 luminescence, 3 h; percent of clofoctol response, vehicle zero; caspase activation, % (no concentration beside the values); actives 0.066% (n = 330,000); AID 2462;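 active means over half of replicate activation scores above 10%, or exactly half above 10 with the replicate mean above 10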
NALP1 yeast inh – NALP1 inhibition; S. cerevisiae NALP1/ASC/caspase-1 growth, X-gal OD620, 72 h; inhibition, % at 10 µM; actives 0.61% (n = 280,000); AID 2071; in the data active means inhibition mostly above about 24%, no sharp cut-off; inactive means mostly below about 32%
T cell modulator – T cell immune modulators affecting CD8 T cell-vesicle binding; 2C CD8+ T cell-vesicle binding, flow cytometry; hits give low values; response (vesicle binding), % at 7 µM; actives 0.068% (n = 330,000);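 active means response, share of CD8 T cells binding vesicles, and their 90th percentile fluorescence all below set limits, cut at about 80% in these data, passing the limit was not always enough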;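 further: values below 100% mean blocked vesicle binding to the CD8+ T cells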
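material = purified 2C TCR transgenic mouse naive CD8+ T cells | controls = Unloaded micro-vesicles (low), QL9 vesicles with 0.7% DMSO (high) | detection = cytometric PE anti-B7-1 and Alexa647 anti-CD8 signals after 1% paraformaldehyde fixation | incubation = binding step 1.5 h, 37 °C, antibody labelling 20 min, ice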
NALP3 yeast inh – NALP3 inhibition in yeast; Yeast reconstituted NLRP3/ASC/caspase-1, beta-gal luminescence, 24 h; inhibition, % at 10 µM; actives 0.39% (n = 330,000); AID 2825;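 active means inhibition of 50% or more; inactive means inhibition below 50%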;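 further: plate controls were induced DMSO wells for no effect and uninduced yeast grown without galactose for full effect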
* = called active by the depositor; i = inactive; · = no result shown. Hits are enriched below; roughly 1% of the tested compounds scored in any of these assays.

SMILES | A1 inh | NALP1 yeast inh | T cell modulator | NALP3 yeast inh
O=C(c1ccc(C(F)(F)F)cc1)C1CCCN(C(=O)CCc2cnccn2)C1 (stereo not given) | -0.2 | 38.4* | 173.9 | 11.1
COC(=O)c1cccc(N(CC(=O)NC2CCCCC2)C(=O)CNC(=O)c2cccs2)c1 | 1.0 | 9.1 | 347.4 | 10.2
COCCN(Cc1cc2cc(C)ccc2n2nnnc12)C(=S)Nc1ccccc1C | -1.1 | 23.6* | 648.8 | 22.7
O=[N+]([O-])c1cc2c(c(CSc3ncccn3)c1)OCOC2 | -0.7 | 12.9 | 124.5 | 20.7
Cc1ccccc1C(=O)Nc1ccccc1 | -0.6 | 31.4* | 379.6 | 6.9
Cc1ccc(/C=N/NC(=O)c2csc(C)c2)o1 | -0.4 | -6.4 | 170.4 | -10.3
COCCNC(=S)N1CCc2cc(OC)c(OC)cc2C1c1cccs1 (stereo not given) | 0.3 | 24.0* | 675.2 | -5.7
O=C(COc1ccc([N+](=O)[O-])cc1Cl)NCCN1C(=O)CSC1=O | 0.2 | · | 391.7 | 4.7
Cc1cc(-c2ccc(C(C)C)c(S(=O)(=O)Nc3cc(C)on3)c2)on1 | 0.5 | -7.2 | 445.8 | 0.9
Cn1ncc(Br)c1C(=O)N1CCCCCC1 | 0.0 | -5.0 | 33.2* | 2.4
N#Cc1c(N)c(C(=O)c2ccccc2)n2ccccc12 | 0.1 | · | 269.0 | 33.5
CC(C)CC1(C)NC(=O)N(Cc2cc([N+](=O)[O-])cc3c2OCOC3)C1=O (stereo not given) | -0.3 | 23.3* | 457.8 | -8.4
Cc1ccc(OCCCCNC2CCCC(C)C2C)c(C)c1 (stereo not given) | 0.1 | 30.4* | 260.5 | 36.8
CN1C(=O)c2cccc3c(Cl)ccc(c23)C1=O | -0.5 | -1.6 | 404.2 | -50.4
Cc1[nH]c2ccccc2c1C(=O)CN1CCN(C/C=C/c2ccccc2)CC1 | -0.8 | -6.3 | 202.8 | -0.9
CN(C)CCNc1oc(-c2ccccc2Cl)nc1S(=O)(=O)c1ccccc1 | 2.2 | · | 0.0* | 5.8
CCOc1ccc(OCC(=O)N(CCC2=CCCCC2)c2c(N)n(Cc3ccccc3)c(=O)[nH]c2=O)cc1 | 60.3* | · | 67.5 | 23.8
COc1ccccc1-[n+]1c(C)cc(/C=C2\Sc3ccccc3N2C)cc1C | 0.1 | · | i | 37.5
CCCCN(C(=O)c1ccc(OC)c([N+](=O)[O-])c1)c1c(N)n(CCC)c(=O)[nH]c1=O | 0.5 | 5.5 | 366.4 | 15.6
COc1cccc(C2=NC(C)(C)NC(c3ccccc3O)C2)c1 (stereo not given) | -0.9 | 16.3* | 324.5 | 21.6
CC(=O)C(Cc1ccccc1)NC(=O)COC(=O)c1ccc(-n2cnnn2)cc1 (stereo not given) | -0.7 | · | 442.9 | 4.5
C[C@H](CO)N1C[C@H](C)[C@@H](CN(C)Cc2ccncc2)Oc2ccc(NC(=O)Cn3cnnn3)cc2C1=O | 0.0 | · | 371.7 | 17.3
COc1cc2sc(-c3ccccc3OC)c(-c3ccc(OCCN4CCCCC4)cc3)c2cc1OC | 0.5 | · | 313.1 | 22.7
Oc1c(Cl)cc(Cl)c2c1NCCC2 | · | 53.0* | · | 13.2
COc1ccc(-c2nnc(SCc3ccc(C(=O)O)cc3)n2C)cc1OC | 0.0 | 27.8 | 302.1 | 7.4
SMILES | A1 inh | NALP1 yeast inh | T cell modulator | NALP3 yeast inh
c1cc2c(cc1C1CCCCC1)c1c3n2CCCNC3CCC1 (stereo not given) | 1.0 | 41.4* | 238.9 | -2.5
O=C(COC(=O)c1ccccc1C(=O)c1ccc(Cl)c([N+](=O)[O-])c1)NC1CCCCCC1 | 0.9 | 35.6* | 321.8 | -2.5
CSCCC(NS(=O)(=O)c1ccc(Cl)cc1)C(=O)OCC(=O)N(C(C)C)C(C)C (stereo not given) | 1.0 | 35.2* | 397.4 | 3.5
O=C(c1ccccc1Cl)N(Cc1ccc(Br)cc1)N1C(=O)CCCC1=O | -0.3 | 4.8 | 451.3 | -11.6
Cc1noc(C)c1CN1C(=O)NC2(CCc3ccccc3C2)C1=O (stereo not given) | 0.4 | · | 312.1 | 2.1
O=C(Nc1cc(S(=O)(=O)N2CCCCC2)ccc1N1CCOCC1)c1ccc(C(F)(F)F)cc1 | 0.5 | · | 324.2 | 4.4
COc1cccc(/C=N/NC(=O)c2ccoc2C)c1 | -9.0 | 35.5* | 430.5 | 15.6
CC(=O)Nc1cccc(NS(=O)(=O)c2cc3c4c(c2)CCN4C(=O)CC3)c1 | 0.1 | · | 195.4 | 3.4
O=[N+]([O-])/C=C/c1cn(Cc2ccc(Cl)cc2)c2ccccc12 | 9.1* | 27.9 | 171.0 | 14.8
COc1ccc(C(=O)Oc2ccc[nH]c2=O)cc1 | -0.6 | 23.6 | 352.7 | 13.3
CC(C)CC(=O)/C(=C\c1ccc(Cl)cc1Cl)n1cncn1 | · | 111.6* | · | ·
O=C(N/N=C/c1sc(N2CCCCC2)nc1-c1cccs1)C1CC1 | 0.5 | 31.2* | 280.7 | 11.9
Cc1nc2cc(NC(=O)NCCCO)ccc2o1 | 0.6 | 29.1* | 640.6 | 3.6
CCc1ccc2nc(N(CCN(C)C)C(=O)c3ccc4ncsc4c3)sc2c1 | -1.2 | 12.4 | 251.6 | 18.3
CC(NCc1ccc([N+](=O)[O-])cc1)C1COc2ccccc2O1 (stereo not given) | 0.3 | 14.6 | 158.6 | 22.4
Cc1noc(NS(=O)(=O)c2ccc(NC(=O)C(C)C)cc2)c1C | -0.1 | 13.0 | 293.8 | 20.8
COc1ccc(Cn2cc3c(-c4ccc(F)cc4)nnc-3c3cc(OC)c(OC)cc32)cc1 | -0.4 | 22.6 | 822.7 | 3.5
CCN(CC(=O)Nc1ccccc1OC)C(=O)c1ccc(NS(=O)(=O)c2ccc(C(C)=O)cc2)cc1 | -0.1 | 43.6* | 244.7 | 15.6
O=C1CC(N2CCCCCC2)C(=O)N1c1ccc(F)cc1 (stereo not given) | 0.2 | 36.9* | 195.1 | -6.5
COc1ccc(NC(C)=O)cc1S(=O)(=O)N1CC=C(c2ccccc2)CC1 | -0.5 | · | 339.8 | 7.3
COCCNC(=O)c1cc2nc3c(c(C(F)(F)F)n2n1)CCc1ccccc1-3 | 0.8 | 30.3* | 291.2 | -12.0
Cc1ccc(OCCOC(=O)c2cccc(S(=O)(=O)N3CC(C)OC(C)C3)c2)cc1 (stereo not given) | -0.6 | · | 401.0 | 13.7
O=C(O)COc1ccc2occ(C(=O)c3ccccc3)c2c1 | -2.6 | -3.8 | 239.9 | 6.6
Cc1oc2c(c(=O)c1C)C(=O)CC(c1ccccc1)C2 (stereo not given) | 0.5 | -0.8 | 151.0 | 10.3
O=C(Nc1ccncc1)Nc1cc(Cl)ccc1Cl | 0.9 | -11.5 | 343.7 | 16.3
Cc1nn(-c2ccccc2)c(Cl)c1CN(C(=O)CCl)c1ccc(Cl)cc1 | 6.2* | -15.9 | 255.4 | ·
Cc1cc(C(=O)N/N=C/c2ccc(N(C)C)o2)cs1 | 0.0 | 31.1* | 259.8 | 5.7
OCC1CCCN(Cc2ccc(-c3ccccc3)cc2)C1 (stereo not given) | 0.5 | 34.1* | 307.8 | 20.5
O=C1S/C(=C\c2ccc(O)c([N+](=O)[O-])c2)C(=O)N1c1ccccc1Cl | -0.2 | 28.5* | 350.1 | 24.5
